Test results from ChEMBL document CHEMBL4038284, “Synthesis of novel quinoline-based 4,5-dihydro-1H-pyrazoles as potential anticancer, antifungal, antibacterial and antiprotozoal agents” (Eur J Med Chem, 2017).
Values after ≈ are worked out from the molar mass of the structure shown.

How the values were obtained:
Klebsiella pneumoniae [1] = assay: Antibacterial activity against ESBL positive Klebsiella pneumoniae ATCC 700603 after 24 hrs by resazurin dye based microdilution assay; format: functional; conditions: Klebsiella pneumoniae, 700603, 24 h
Method in brief: (§1)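 MIC taken as the lowest concentration giving visible inhibition and/or by resazurin (1 mg/mL). Gentamicin was the control. Run in duplicate, repeated at least three times.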

Klebsiella pneumoniae [2] = assay: Antibacterial activity against carbapenemase positive Klebsiella pneumoniae BAA 1705 after 24 hrs by resazurin dye based microdilution assay; format: functional; conditions: BAA 1705, 24 h; method in brief: as §1
Leishmania panamensis = assay: Antileshmanial activity against EpiR/GFP fused Leishmania panamensis MHOM/CO/87/UA140 intracellular amastigotes infected in human […] cells after 72 hrs by flow cytometric method; format: functional, cell-based; conditions: MHOM/CO/87/UA140, 72 h
Method in brief: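 PMA-treated U-937 cells (3 × 10^5 cells/mL) infected with stationary-phase GFP L. panamensis promastigotes (15:1), 3 h at 34 °C, then washed. After 24 h, compounds added at 50, 12.5, 3.125 and 0.78 µg/mL for 72 h at 37 °C. EC50 by Probit; triplicate, two experiments.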

Candida albicans [3] = assay: Antifungal activity against Candida albicans ATCC 10231 incubated for 48 hrs under dark condition by broth microdilution method; format: functional; conditions: ATCC 10231, 48 h
Method in brief: (§2)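 CLSI M27-A3 broth microdilution in RPMI-1640, DMSO ≤1%, compounds at 250-0.98 µg/mL final. Inoculum 1-5 × 10^3 CFU/mL. Incubated 48 h at 30 °C in a moist dark chamber, read at OD405. MIC80 and MIC50 taken from % inhibition dose-response curves (mean ± SEM, triplicate). Amphotericin B was the positive control.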

Cryptococcus neoformans [4] = assay: Antifungal activity against Cryptococcus neoformans ATCC 32264 incubated for 48 hrs under dark condition by broth microdilution method; format: functional; conditions: ATCC 32264, 48 h; method in brief: as §2
Candida albicans [5] = assay: Growth inhibition of Candida albicans ATCC 10231 at 250 ug/ml incubated for 48 hrs under dark condition by broth microdilution method relative to control; format: functional; conditions: ATCC 10231, 48 h, read-out: GI
Method in brief: (§3)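 CLSI M27-A3 broth microdilution in RPMI-1640, DMSO ≤1%. Inoculum 1-5 × 10^3 CFU/mL. Incubated 48 h at 30 °C, dark. % inhibition = 100 − (OD405 test − sterility control)/(OD405 growth control − sterility control), with growth and sterility control wells. Triplicate.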

Candida albicans [6] = assay: Growth inhibition of Candida albicans ATCC 10231 at 125 ug/ml incubated for 48 hrs under dark condition by broth microdilution method relative to control; format: functional; conditions: ATCC 10231, 48 h, read-out: GI; method in brief: as §3
Candida albicans [7] = assay: Growth inhibition of Candida albicans ATCC 10231 at 62.5 ug/ml incubated for 48 hrs under dark condition by broth microdilution method relative to control; format: functional; conditions: ATCC 10231, 48 h, read-out: GI; method in brief: as §3
Candida albicans [8] = assay: Growth inhibition of Candida albicans ATCC 10231 at 31.25 ug/ml incubated for 48 hrs under dark condition by broth microdilution method relative to control; format: functional; conditions: ATCC 10231, 48 h, read-out: GI; method in brief: as §3
Candida albicans [9] = assay: Growth inhibition of Candida albicans ATCC 10231 at 15.62 ug/ml incubated for 48 hrs under dark condition by broth microdilution method relative to control; format: functional; conditions: ATCC 10231, 48 h, read-out: GI; method in brief: as §3
Candida albicans [10] = assay: Growth inhibition of Candida albicans ATCC 10231 at 7.8 ug/ml incubated for 48 hrs under dark condition by broth microdilution method relative to control; format: functional; conditions: ATCC 10231, 48 h, read-out: GI; method in brief: as §3
Candida albicans [11] = assay: Growth inhibition of Candida albicans ATCC 10231 at 3.4 ug/ml incubated for 48 hrs under dark condition by broth microdilution method relative to control; format: functional; conditions: ATCC 10231, 48 h, read-out: GI
Cryptococcus neoformans [12] = assay: Growth inhibition of Cryptococcus neoformans ATCC 32264 at 250 ug/ml incubated for 48 hrs under dark condition by broth microdilution method relative to control; format: functional; conditions: ATCC 32264, 48 h, read-out: GI; method in brief: as §3
Cryptococcus neoformans [13] = assay: Growth inhibition of Cryptococcus neoformans ATCC 32264 at 125 ug/ml incubated for 48 hrs under dark condition by broth microdilution method relative to control; format: functional; conditions: ATCC 32264, 48 h, read-out: GI; method in brief: as §3
Cryptococcus neoformans [14] = assay: Growth inhibition of Cryptococcus neoformans ATCC 32264 at 62.5 ug/ml incubated for 48 hrs under dark condition by broth microdilution method relative to control; format: functional; conditions: ATCC 32264, 48 h, read-out: GI; method in brief: as §3
Cryptococcus neoformans [15] = assay: Growth inhibition of Cryptococcus neoformans ATCC 32264 at 31.25 ug/ml incubated for 48 hrs under dark condition by broth microdilution method relative to control; format: functional; conditions: ATCC 32264, 48 h, read-out: GI; method in brief: as §3
Cryptococcus neoformans [16] = assay: Growth inhibition of Cryptococcus neoformans ATCC 32264 at 15.62 ug/ml incubated for 48 hrs under dark condition by broth microdilution method relative to control; format: functional; conditions: ATCC 32264, 48 h, read-out: GI; method in brief: as §3
Cryptococcus neoformans [17] = assay: Growth inhibition of Cryptococcus neoformans ATCC 32264 at 7.8 ug/ml incubated for 48 hrs under dark condition by broth microdilution method relative to control; format: functional; conditions: ATCC 32264, 48 h, read-out: GI; method in brief: as §3
Cryptococcus neoformans [18] = assay: Growth inhibition of Cryptococcus neoformans ATCC 32264 at 3.4 ug/ml incubated for 48 hrs under dark condition by broth microdilution method relative to control; format: functional; conditions: ATCC 32264, 48 h, read-out: GI
Staphylococcus aureus [19] = assay: Antibacterial activity against methicillin-sensitive Staphylococcus aureus ATCC 25923 after 24 hrs by resazurin dye based microdilution assay; format: functional; conditions: ATCC 25923, 24 h; method in brief: as §1
Staphylococcus aureus [20] = assay: Antibacterial activity against methicillin-resistant Staphylococcus aureus ATCC 43300 after 24 hrs by resazurin dye based microdilution assay; format: functional; conditions: ATCC 43300, 24 h
Method in brief: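 Broth microdilution in Mueller Hinton broth, inoculum 5 × 10^5 – 8 × 10^5. Compound stocks diluted in MHB with 5% DMSO and 0.1% Tween 80. Incubation 24 h at 35-37 °C. MIC is the lowest concentration with visible growth inhibition and/or by resazurin (1 mg/mL) read-out. Gentamicin as control. Run in duplicate, replicated at least three times.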

Staphylococcus aureus [21] = assay: Antibacterial activity against vancomycin-intermediate Staphylococcus aureus after 24 hrs by resazurin dye based microdilution assay; format: functional; method in brief: as §1
Escherichia coli = assay: Antibacterial activity against Escherichia coli ATCC 25922 after 24 hrs by resazurin dye based microdilution assay; format: functional; conditions: ATCC 25922, 24 h; method in brief: as §1
Pseudomonas aeruginosa = assay: Antibacterial activity against Pseudomonas aeruginosa ATCC 27853 after 24 hrs by resazurin dye based microdilution assay; format: functional; conditions: ATCC 27853, 24 h; method in brief: as §1
Neisseria gonorrhoeae = assay: Antibacterial activity against beta lactamase positive Neisseria gonorrhoeae ATCC 31426 by oxidase test; format: functional
Method in brief: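 Agar dilution MIC on GC agar with 1% isovitalex containing increasing compound concentrations. Plates inoculated with about 1×10^4 CFU (5 µL). MIC is the lowest concentration that inhibited growth, with growth confirmed by oxidase test. Run in duplicate, repeated at least three times.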

Plasmodium falciparum = assay: Antiplasmodial activity against chloroquine-sensitive Plasmodium falciparum 3D7 assessed as reduction in parasitic LDH activity after 48 hrs by Malstat reagent based […] method; format: functional; conditions: 3D7, 48 h
Method in brief: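 Unsynchronized P. falciparum 3D7 at 0.5% parasitemia and 1% hematocrit in RPMI with 3% Albumax II. Exposed to 100, 25, 6.25 and 1.56 µg/mL for 48 h at 37 °C under 90% N2/5% CO2/5% O2. After three freeze-thaw cycles, LDH measured with Malstat and NBT/PES, 1 h in the dark, read at 650 nm. IC50 by Probit; triplicate, ≥2 experiments.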

U-937 = assay: Cytotoxicity against human U937 cells after 72 hrs by MTT assay; format: cell-based; conditions: u-937, 72 h
Method in brief: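 Exponentially growing U-937 at 1 × 10^5 cells/mL in RPMI-1640 with 10% FBS were exposed to 200, 50, 12.5 and 3.125 µg/mL for 72 h at 37 °C, 5% CO2. MTT for 3 h, stopped with isopropanol/SDS, formazan read at 570 nm, blank-corrected. LC50 by Probit from % viability against untreated cells. Triplicate, at least two independent experiments.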

Trypanosoma cruzi = assay: Antitrypanosomal activity against Trypanosoma cruzi Tulahuen intracellular amastigote harboring LacZ infected in human U937 cells after 72 hrs by CPRG/Nonidet reagent based spectrophotometric method; format: functional, cell-based; conditions: U-937, 72 h
Method in brief: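 U-937 cells at 2.5 × 10^5 cells/mL in RPMI-1640 with 10% serum and 0.1 µg/mL PMA were infected with β-galactosidase-transfected Tulahuen epimastigotes at 5 parasites per cell. Infected cells were exposed to 50, 12.5, 3.125 and 0.78 µg/mL for 72 h. CPRG (100 uM) and 0.1% Nonidet P-40 were added for 3 h, read at 570 nm. EC50 by Probit. Triplicate, at least two experiments; benznidazole as reference.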

SMILES | MIC (Klebsiella pneumoniae [1]) | MIC (Klebsiella pneumoniae [2]) | EC50 (Leishmania panamensis) | MIC50 (Candida albicans [3]) | MIC80 (Candida albicans [3]) | MIC50 (Cryptococcus neoformans [4]) | MIC80 (Cryptococcus neoformans [4]) | inhibition of growth at 250 µg/mL (Candida albicans [5]) | inhibition of growth at 125 µg/mL (Candida albicans [6]) | inhibition of growth at 62.5 µg/mL (Candida albicans [7]) | inhibition of growth at 31.25 µg/mL (Candida albicans [8]) | inhibition of growth at 15.62 µg/mL (Candida albicans [9]) | inhibition of growth at 7.8 µg/mL (Candida albicans [10]) | inhibition of growth at 3.4 µg/mL (Candida albicans [11]) | inhibition of growth at 250 µg/mL (Cryptococcus neoformans [12]) | inhibition of growth at 125 µg/mL (Cryptococcus neoformans [13]) | inhibition of growth at 62.5 µg/mL (Cryptococcus neoformans [14]) | inhibition of growth at 31.25 µg/mL (Cryptococcus neoformans [15]) | inhibition of growth at 15.62 µg/mL (Cryptococcus neoformans [16]) | inhibition of growth at 7.8 µg/mL (Cryptococcus neoformans [17]) | other results
Cc1ccc(C(=O)/C=C/c2cccc(Nc3ccnc4cc(Cl)ccc34)c2)cc1 | > 1000 µg/mL | > 1000 µg/mL | 1.2 µg/mL (≈ 3.01 µM) | 125 µg/mL (≈ 313 µM) | ≥ 250 µg/mL | 7.8 µg/mL (≈ 19.6 µM) | 15.6 µg/mL (≈ 39.2 µM) | 63.6% | 53.1% | 45.4% | 39.6% | 36.6% | 30.6% | 27.2% | 100% | 100% | 100% | 100% | 93.7% | 71.8% | inhibition of growth at 3.4 µg/mL (Cryptococcus neoformans [18]): 41.4%; MIC (Staphylococcus aureus [19]): > 1000 µg/mL; MIC (Staphylococcus aureus [20]): > 1000 µg/mL; MIC (Staphylococcus aureus [21]): > 1000 µg/mL; MIC (Escherichia coli): > 1000 µg/mL; MIC (Pseudomonas aeruginosa): > 1000 µg/mL; MIC (Neisseria gonorrhoeae): > 1000 µg/mL; EC50 (Plasmodium falciparum): 10.3 µg/mL (≈ 25.7 µM); LC50 (U-937): 2 µg/mL (≈ 5.01 µM); EC50 (Trypanosoma cruzi): > 1 µg/mL
Clc1cc(Cl)cc(N2N=C(c3ccccc3)CC2c2cccc(Nc3ccnc4cc(Cl)ccc34)c2)c1 (stereo not given) | > 1000 µg/mL | > 1000 µg/mL | 17.8 µg/mL (≈ 32.8 µM) | ≥ 250 µg/mL | ≥ 250 µg/mL | ≥ 250 µg/mL | ≥ 250 µg/mL | 11.2% | 2.17% | 0% | 0% | 0% | 0% | 0% | 7.5% | 3.29% | 3.07% | 2.16% | 1.36% | 0% | inhibition of growth at 3.4 µg/mL (Cryptococcus neoformans [18]): 0%; MIC (Staphylococcus aureus [19]): > 1000 µg/mL; MIC (Staphylococcus aureus [20]): > 1000 µg/mL; MIC (Staphylococcus aureus [21]): > 1000 µg/mL; MIC (Escherichia coli): > 1000 µg/mL; MIC (Pseudomonas aeruginosa): > 1000 µg/mL; MIC (Neisseria gonorrhoeae): > 1000 µg/mL; EC50 (Plasmodium falciparum): 12.5 µg/mL (≈ 23.1 µM); LC50 (U-937): > 200 µg/mL; EC50 (Trypanosoma cruzi): 32.6 µg/mL (≈ 60 µM)
